Assays:
[1] = Therapeutic index value for anti-Ehrlich activity.; details: mouse; for selectivity ratio: read-out: TI
Procedure, shortened: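 Ehrlich ascites cells (10^6) were inoculated ip into 5 female ICR mice. Ip dosing began 24 h later and was given once daily for 5 days. Therapeutic ratio = MTD/MED. MED is the minimum dose giving 100% inhibition of tumor growth. MTD is the maximum dose giving 100% inhibition without mouse deaths.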

[2] = Therapeutic index value for anti L1210 activity; Inactive
Procedure, shortened: (§1)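 Mice were male BDF1 inoculated ip with 10^5 L1210 cells. Ip treatment began 24 h later. Therapeutic ratio = OD/ILS30. ILS30 is the daily dose giving a 30% increase in life-span over control. OD is the daily dose giving the maximum increase in life-span.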

L1210 [3] = experiment: Antitumor activity against Leukemia L1210 cells in BDF1 mice at the dose of 400 mg/kg/day x 5 (ip), maximum increase in life-span; type: functional, Mus musculus
Procedure, shortened: (§2)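 Male BDF1 mice were inoculated ip with 10^5 L1210 leukemia cells. Drug was given ip once daily for 5 days, starting 24 h after inoculation. ILS (%) = (T/C-1) × 100. The recorded value is the ILS at the optimal dose, meaning the daily dose giving the maximum increase in life-span.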

[4] = Maximum tolerated dose required antitumor activity against Ehrlich ascites carcinoma cells in female ICR mice.
L1210 [5] = experiment: Antitumor activity against Leukemia L1210 cells in male BDF1 mice at the dose of 25 mg/kg/day x5 (i.p.) expressed as maximal increase in life-span; type: functional, Mus musculus; details: route intraperitoneal; procedure, shortened: as §2
[6] = Minimum effective dose required for antitumor activity against Ehrlich ascites carcinoma cells in female ICR mice.
[7] = Therapeutic index value for anti-L1210 activity.; details: mouse; for selectivity ratio: read-out: TI; procedure, shortened: as §1
L1210 [8] = experiment: Antitumor activity against Leukemia L1210 cells in BDF1 mice at the dose of 50 mg/kg/day x 1 (i.p.), ILS30; details: route intraperitoneal
[9] = […] required for antitumor activity against Ehrlich ascites carcinoma cells in […] mice.; type: functional, Mus musculus
L1210 [10] = experiment: Antitumor activity against Leukemia L1210 cells in male BDF1 mice at the dose of 100 mg/kg/day x5 (i.p.) expressed as maximal increase in life-span; type: functional, Mus musculus; details: route intraperitoneal
Procedure, shortened: (§3)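 L1210 leukemia cells (10^5) given ip to male BDF1 mice. Ip dosing started 24 h after inoculation and was given once daily for 5 days. Life-span increase was calculated as ILS (%) = (T/C-1) × 100. Optimal dose was the daily dose giving the maximum increase in life-span.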

L1210 [11] = experiment: Antitumor activity against Leukemia L1210 cells in male BDF1 mice at the dose of 230 mg/kg/day x1 (i.p.) expressed as maximal increase in life-span; type: functional, Mus musculus; details: route intraperitoneal
Procedure, shortened: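 Male BDF1 mice (six or eight) received 10^5 L1210 cells ip. A single ip dose, in (mg/kg)/day × 1, was given 24 h after inoculation. ILS (%) = (T/C-1) × 100. The optimal dose was the dose giving the maximum increase in life-span.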

L1210 [12] = experiment: Antitumor activity against Leukemia L1210 cells in male BDF1 mice at the dose of 200 mg/kg/day x5 (i.p.) expressed as maximal increase in life-span; type: functional, Mus musculus; details: route intraperitoneal; procedure, shortened: as §3
L1210 [13] = experiment: Antitumor activity against Leukemia L1210 cells in BDF1 mice at the dose of 6.25 mg/kg/day x5 (i.p.) expressed as maximal increase in life-span; type: functional, Mus musculus; details: route intraperitoneal; procedure, shortened: as §3
L1210 [14] = experiment: Antitumor activity against Leukemia L1210 cells in BDF1 mice at the dose of 6.25 mg/kg/day x 5 (ip), maximum increase in life-span; type: functional, Mus musculus; procedure, shortened: as §2
L1210 [15] = experiment: Antitumor activity against Leukemia L1210 cells in BDF1 mice at the dose of 25 mg/kg/day x1 (i.p.) expressed as maximal increase in life-span; details: route intraperitoneal
L1210 [16] = experiment: Antitumor activity against Leukemia L1210 cells in male BDF1 mice at the dose of 6.25 mg/kg/day x5 (i.p.) expressed as maximal increase in life-span; type: functional, Mus musculus; details: route intraperitoneal; procedure, shortened: as §3
L1210 [17] = experiment: Antitumor activity against Leukemia L1210 cells in BDF1 mice at the dose of 50 mg/kg/day x5 (i.p.) expressed as maximal increase in life-span; type: functional, Mus musculus; details: route intraperitoneal; procedure, shortened: as §3
L1210 [18] = experiment: Antitumor activity against Leukemia L1210 cells in BDF1 mice at the dose of 130 mg/kg/ day *5 (i.p.) expressed as maximal increase in life-span; type: functional, Mus musculus; details: route intraperitoneal; in the assay text read “25 mg/kg/ day” for “130 mg/kg/ day”; procedure, shortened: as §3
L1210 [19] = experiment: Antitumor activity against Leukemia L1210 cells in male BDF1 mice at the dose of 400 mg/kg/day x5 (i.p.) expressed as maximal increase in life-span; type: functional, Mus musculus; details: route intraperitoneal; procedure, shortened: as §3
L1210 [20] = experiment: Antitumor activity against Leukemia L1210 cells in male BDF1 mice at the dose of 50 mg/kg/day x5 (i.p.) expressed as maximal increase in life-span; type: functional, Mus musculus; details: route intraperitoneal; procedure, shortened: as §3
L1210 [21] = experiment: Antitumor activity against Leukemia L1210 cells in male BDF1 mice at the dose of 200 mg/kg/day x5 (ip) expressed as maximal increase in life-span; type: functional, Mus musculus; procedure, shortened: as §3

| Structure (SMILES) | selectivity ratio [1] | selectivity ratio [7] | MED [9] [mg kg-1 5day-1] | ILS30 (L1210 [10]) | other results |
| --- | --- | --- | --- | --- | --- |
| CCCCCCCCCCCCCCCCN(C(=O)N(CCCl)N=O)C1OC(CO)C(OC2OC(CO)C(O)C(O)C2O)C(O)C1O (stereo unspecified) | 32 |  |  |  | TI [2]: Not Active |
| CC(=O)OCC1OC(N(CC(C)C)C(=O)N(CCCl)N=O)C(OC(C)=O)C(OC(C)=O)C1COCC1OC(COC(C)=O)C(OC(C)=O)C(OC(C)=O)C1OC(C)=O (stereo unspecified) |  |  |  |  | ILS max (L1210 [3]): 18% |
| O=NN(CCCl)C(=O)NC1CCCCC1 [LOMUSTINE] | 4 | 5.1 |  |  | MTD [4]: 50 mg kg-1 5day-1; ILS30 (L1210 [5]): 4.9; MED [6]: 12.5 mg kg-1 5day-1; ILS30 (L1210 [8]): 9.3 mg/kg |
| Cc1ncc(CNC(=O)N(CCCl)N=O)c(N)n1 [NIMUSTINE] | 8 | 9.3 |  |  | MTD [4]: 25 mg kg-1 5day-1; ILS30 (L1210 [5]): 2.9; MED [6]: 3.12 mg kg-1 5day-1 |
| O=NN(CCCl)C(=O)N(CC1CC1)C1OC(CO)C(OC2OC(CO)C(O)C(O)C2O)C(O)C1O (stereo unspecified) | 64 | 28.6 | 1.56 | 3.5 |  |
| CN(C(=O)N(CCCl)N=O)C1OC(CO)C(OC2OC(CO)C(O)C(O)C2O)C(O)C1O (stereo unspecified) | 32 | 11.4 |  | 8.8 |  |
| CCOCCN(C(=O)N(CCCl)N=O)C1OC(CO)C(OC2OC(CO)C(O)C(O)C2O)C(O)C1O (stereo unspecified) | 64 | 37 | 3.12 | 2.7 |  |
| CC(C)CN(C(=O)N(CCCl)N=O)C1OC(CO)C(OC2OC(CO)C(O)C(O)C2O)C(O)C1O (stereo in doubt; 37) |  |  |  | 1.2 | TI [1]: 256; ILS30 (L1210 [11]): 7.3 |
| C=CCCN(C(=O)N(CCCl)N=O)C1OC(CO)C(OC2OC(CO)C(O)C(O)C2O)C(O)C1O (stereo unspecified) | 128 | 64.5 | 1.56 |  | ILS30 (L1210 [12]): 3.1 |
| COCCN(C(=O)N(CCCl)N=O)C1OC(CO)C(OC2OC(CO)C(O)C(O)C2O)C(O)C1O (stereo unspecified) | 64 | 11.8 | 3.12 |  | ILS30 (L1210 [12]): 17 |
| CCC(C)N(C(=O)N(CCCl)N=O)C1OC(CO)C(OC2OC(CO)C(O)C(O)C2O)C(O)C1O (stereo unspecified) | 128 | 66.7 | 1.56 | 1.5 |  |
| CCCCCN(C(=O)N(CCCl)N=O)C1OC(CO)C(OC2OC(CO)C(O)C(O)C2O)C(O)C1O (stereo unspecified) | 64 | 28.6 | 3.12 | 3.5 |  |
| O=NN(CCCl)C(=O)N(CC1CCCO1)C1OC(CO)C(OC2OC(CO)C(O)C(O)C2O)C(O)C1O (stereo unspecified) | 64 | 33.3 | 3.12 |  | ILS30 (L1210 [12]): 6 |
| CC(C)N(C(=O)N(CCCl)N=O)C1OC(CO)C(OC2OC(CO)C(O)C(O)C2O)C(O)C1O (stereo unspecified) | 32 | 18.5 |  | 5.4 |  |
| O=NN(CCCl)C(=O)N[C@@H]1O[C@H](CO)[C@@H](O)[C@H](O)[C@H]1O | 32 | 7.8 |  |  | ILS30 (L1210 [13]): 0.8; MTD [4]: 12.5 mg kg-1 5day-1; ILS max (L1210 [14]): >198.6%; ILS30 (L1210 [15]): 1.1; MED [6]: 0.39 mg kg-1 5day-1; ILS30 (L1210 [16]): 0.8 |
| CCCCN(C(=O)N(CCCl)N=O)C1OC(CO)C(OC2OC(CO)C(O)C(O)C2O)C(O)C1O (stereo unspecified) | 32 | 22.2 | 6.25 | 4.5 |  |
| COCCCN(C(=O)N(CCCl)N=O)C1OC(CO)C(OC2OC(CO)C(O)C(O)C2O)C(O)C1O (stereo unspecified) | 64 | 26.7 | 3.12 |  | ILS30 (L1210 [12]): 7.5 |
| CC(C)CN(C(=O)N(CCCl)N=O)C1OC(CO)C(O)C(O)C1O (stereo unspecified) |  | 50 |  |  | ILS30 (L1210 [17]): 1; ILS30 (L1210 [11]): 2.6; ILS30 (L1210 [18]): 0.73; TI [7]: 34.2 |
| C=C(C)CN(C(=O)N(CCCl)N=O)C1OC(CO)C(OC2OC(CO)C(O)C(O)C2O)C(O)C1O (stereo unspecified) | 128 | 62.5 | 1.56 |  | ILS30 (L1210 [12]): 3.2 |
| CC(C)CN(C(=O)N(CCCl)N=O)C1OC(COC2OC(CO)C(O)C(O)C2O)C(O)C(O)C1O (stereo unspecified) | 1 | 1.1 |  |  | ILS30 (L1210 [19]): 350 |
| C=CCN(C(=O)N(CCCl)N=O)C1OC(CO)C(OC2OC(CO)C(O)C(O)C2O)C(O)C1O (stereo unspecified) | 64 | 50 | 1.56 | 2 |  |
| O=NN(CCCl)C(=O)N(Cc1ccc(Cl)cc1)C1OC(CO)C(OC2OC(CO)C(O)C(O)C2O)C(O)C1O (stereo unspecified) | 128 | 10 | 1.56 |  | ILS30 (L1210 [12]): 20 |
| CCCCCCN(C(=O)N(CCCl)N=O)C1OC(CO)C(OC2OC(CO)C(O)C(O)C2O)C(O)C1O (stereo unspecified) | 32 | 3.6 |  |  | ILS30 (L1210 [20]): 14 |
| CCCN(C(=O)N(CCCl)N=O)C1OC(CO)C(OC2OC(CO)C(O)C(O)C2O)C(O)C1O (stereo unspecified) | 64 | 20.4 |  | 4.9 |  |
| O=NN(CCCl)C(=O)N(CC1CCCCC1)C1OC(CO)C(OC2OC(CO)C(O)C(O)C2O)C(O)C1O (stereo unspecified) | 32 | 12.5 | 3.12 | 8 |  |
| CC(C)CN(C(=O)N(CCCl)N=O)C1OC(CO)C(OC2OC(CO)C(O)C(O)C2O)C(O)C1O (stereo in doubt; 63) |  |  | 100 |  | TI [1]: 2; ILS30 (L1210 [21]): 160; TI [7]: 1.3 |

Source: ChEMBL document CHEMBL1122043, “A new class of nitrosoureas. 4. Synthesis and antitumor activity of disaccharide derivatives of 3,3-disubstituted 1-(2-chloroethyl)-1-nitrosoureas” (J Med Chem, 1982)
